Reference: ChEMBL document CHEMBL4346672, “Antimicrobial and KPC/AmpC inhibitory activity of functionalized benzosiloxaboroles” (Eur J Med Chem, 2019)
Values after ≈ are worked out from the molar mass of the structure shown. Active and inactive are the calls of the source. The calls are words filed in the database; no cut-off is given here.

Tests used:
Acinetobacter baumannii [1] = test: Antibacterial activity against Acinetobacter baumannii ATCC 19606 assessed as diameter of zone inhibition measured after 18 hrs by CLSI disc diffusion method; assay type: functional
Outline: (§1)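 Disc diffusion on Mueller-Hinton II agar. Compounds dissolved in DMSO. Strains stored at -80 °C and subcultured twice on tryptic soy agar before testing. Inhibition zones read after 35 °C, 18 h.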

Enterococcus faecium = test: Antibacterial activity against Enterococcus faecium ATCC 6057 assessed as diameter of zone inhibition measured after 18 hrs by CLSI disc diffusion method; assay type: functional; outline: as §1
Proteus mirabilis [2] = test: Antibacterial activity against Proteus mirabilis ATCC 12453 assessed as fold reduction of MIC in presence of efflux pump inhibitor PAbetaN incubated for 18 hrs by broth microdilution method; assay type: functional
Outline: (§2)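 MICs determined with and without PAβN at 50 mg/L in Mueller-Hinton broth containing 1 mM MgSO₄. 2-fold serial dilutions per CLSI. Fold change taken from the paired MICs after 35 °C, 18 h.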

Escherichia coli [3] = test: Antibacterial activity against Escherichia coli ATCC 25922 assessed as diameter of zone inhibition measured after 18 hrs by CLSI disc diffusion method; assay type: functional; outline: as §1
Candida parapsilosis = test: Antifungal activity against Candida parapsilosis ATCC 22019 assessed as diameter of zone inhibition incubated for 24 hrs by CLSI disc diffusion method; assay type: functional
Outline: (§3)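 Yeast disc diffusion on Mueller-Hinton agar supplemented with 2% glucose and 0.5 mg/L methylene blue. Compounds in DMSO. Yeasts subcultured on Sabouraud dextrose agar before testing. Zones read after 35 °C, 24 h.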

Serratia marcescens [4] = test: Antibacterial activity against Serratia marcescens ATCC 13880 assessed as fold reduction of MIC in presence of efflux pump inhibitor PAbetaN incubated for 18 hrs by broth microdilution method; assay type: functional; outline: as §2
[5] = tested on: Bordetella bronchiseptica; test: Antibacterial activity against Bordetella bronchiseptica ATCC 4617 assessed as diameter of zone inhibition measured after 18 hrs by CLSI disc diffusion method; assay type: functional; outline: as §1
Pseudomonas aeruginosa [6] = test: Antibacterial activity against Pseudomonas aeruginosa ATCC 27853 assessed as diameter of zone inhibition measured after 18 hrs by CLSI disc diffusion method; assay type: functional, organism-based; outline: as §1
[7] = tested on: Meyerozyma guilliermondii; test: Antifungal activity against Candida guilliermondii IBA 155 assessed as decrease in fungal cell growth at 0.78 to 12.5 mg/L incubated for 24 hrs by CLSI broth dilution method; assay type: functional; conditions: IBA 155, 24 h
Outline: (§4)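 Yeast broth dilution in RPMI 1640 with 2% glucose, compounds in DMSO. Yeasts pre-grown on Sabouraud dextrose agar. Growth read after 35 °C, 24 h.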

[8] = tested on: Staphylococcus epidermidis; test: Antibacterial activity against Staphylococcus epidermidis ATCC 12228 measured after 18 hrs by CLSI broth dilution method; assay type: functional; conditions: ATCC 12228, 18 h
Outline: (§5)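 Broth MIC in Mueller-Hinton II broth following CLSI, compounds dissolved in DMSO. Strains subcultured twice on tryptic soy agar before testing. Growth read after 35 °C, 18 h.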

Candida tropicalis [9] = test: Antifungal activity against Candida tropicalis IBA 171 assessed as decrease in fungal cell growth at 0.78 to 12.5 mg/L incubated for 24 hrs by CLSI broth dilution method; assay type: functional; conditions: IBA 171, 24 h; outline: as §4
Enterobacter cloacae [10] = test: Antibacterial activity against Enterobacter cloacae DSM 6234 assessed as diameter of zone inhibition measured after 18 hrs by CLSI disc diffusion method; assay type: functional; outline: as §1
Klebsiella pneumoniae = test: Antibacterial activity against Klebsiella pneumoniae ATCC 13883 assessed as fold reduction of MIC in presence of efflux pump inhibitor PAbetaN incubated for 18 hrs by broth microdilution method; assay type: functional; outline: as §2
Bacillus subtilis = test: Antibacterial activity against Bacillus subtilis ATCC 6633 assessed as diameter of zone inhibition measured after 18 hrs by CLSI disc diffusion method; assay type: functional; outline: as §1
Serratia marcescens [11] = conditions: ATCC 13880
Saccharomyces cerevisiae [12] = test: Antifungal activity against Saccharomyces cerevisiae ATCC 9763 diameter of zone inhibition incubated for 24 hrs by CLSI disc diffusion method; assay type: functional
Outline: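 Disc-diffusion run on Mueller-Hinton II agar with 2% glucose and 0.5 mg/L methylene blue, using compounds in DMSO. Yeast was precultured on Sabouraud dextrose agar (24–48 h, 30 °C). Zones read after 24 h at 35 °C.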

[13] = tested on: Staphylococcus epidermidis; test: Antibacterial activity against Staphylococcus epidermidis ATCC 12228 assessed as diameter of zone inhibition measured after 18 hrs by CLSI disc diffusion method; assay type: functional; outline: as §1
Pseudomonas aeruginosa [14] = test: Antibacterial activity against Pseudomonas aeruginosa ATCC 27853 assessed as fold reduction of MIC in presence of efflux pump inhibitor PAbetaN incubated for 18 hrs microdilution method; assay type: functional; outline: as §2
Burkholderia cepacia = test: Antibacterial activity against Burkholderia cepacia ATCC 25416 measured after 18 hrs by CLSI broth dilution method; assay type: functional; conditions: ATCC 25416, 18 h; outline: as §5
Saccharomyces cerevisiae [15] = test: Antifungal activity against Saccharomyces cerevisiae ATCC 9763 assessed as decrease in fungal cell growth at 0.78 to 12.5 mg/L incubated for 24 hrs by CLSI broth dilution method; assay type: functional; conditions: ATCC 9763, 24 h
Outline: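 Yeast strain subcultured on Sabouraud dextrose agar for 24–48 h at 30 °C before testing. Compounds dissolved in DMSO.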

Proteus mirabilis [16] = test: Antibacterial activity against Proteus mirabilis ATCC 12453 assessed as diameter of zone inhibition measured after 18 hrs by CLSI disc diffusion method; assay type: functional; outline: as §1
Candida tropicalis [17] = test: Antifungal activity against Candida tropicalis IBA 171 assessed as diameter of zone inhibition incubated for 24 hrs by CLSI disc diffusion method; assay type: functional; outline: as §3
[18] = tested on: Meyerozyma guilliermondii; test: Antifungal activity against Candida guilliermondii IBA 155 assessed as diameter of zone inhibition incubated for 24 hrs by CLSI disc diffusion method; assay type: functional; outline: as §3
[19] = tested on: Stenotrophomonas maltophilia; test: Antibacterial activity against Stenotrophomonas maltophilia ATCC 13637 measured after 18 hrs by CLSI broth dilution method; assay type: functional; conditions: ATCC 13637, 18 h; outline: as §5
[20] = Dissociation constant, pKa1 of compound in 0.1 M NaOH by potentiometric analysis; assay type: physicochemical
Enterococcus faecalis = test: Antibacterial activity against Enterococcus faecalis ATCC 29212 measured after 18 hrs by CLSI broth dilution method; assay type: functional; conditions: ATCC 29212, 18 h; outline: as §5
Enterobacter cloacae [21] = test: Antibacterial activity against Enterobacter cloacae DSM 6234 measured after 18 hrs by CLSI broth dilution method; assay type: functional; conditions: DSM 6234, 18 h; outline: as §5
Candida albicans = test: Antifungal activity against Candida albicans ATCC 90028 assessed as decrease in fungal cell growth at 0.78 to 12.5 mg/L incubated for 24 hrs by CLSI broth dilution method; assay type: functional; conditions: ATCC 90028, 24 h; outline: as §4
Acinetobacter baumannii [22] = test: Antibacterial activity against Acinetobacter baumannii ATCC 19606 assessed as fold reduction of MIC in presence of efflux pump inhibitor PAbetaN incubated for 18 hrs by broth microdilution method; assay type: functional; outline: as §2
Staphylococcus aureus = test: Antibacterial activity against Staphylococcus aureus ATCC 6538P measured after 18 hrs by CLSI broth dilution method; assay type: functional; outline: as §5
Escherichia coli [23] = test: Antibacterial activity against Escherichia coli ATCC 25922 measured after 18 hrs by CLSI broth dilution method; assay type: functional; conditions: ATCC 25922, 18 h; outline: as §5
Enterobacter cloacae [24] = test: Antibacterial activity against Enterobacter cloacae DSM 6234 assessed as fold reduction of MIC in presence of efflux pump inhibitor PAbetaN incubated for 18 hrs by broth microdilution method; assay type: functional; outline: as §2

| Compound | diameter of the inhibition zone (DIZ) (Acinetobacter baumannii [1]) | diameter of the inhibition zone (DIZ) (Enterococcus faecium) | fold change (FC) (Proteus mirabilis [2]) | diameter of the inhibition zone (DIZ) (Escherichia coli [3]) | diameter of the inhibition zone (DIZ) (Candida parapsilosis) | fold change (FC) (Serratia marcescens [4]) | diameter of the inhibition zone (DIZ) [5] | diameter of the inhibition zone (DIZ) (Pseudomonas aeruginosa [6]) | MIC [7] [µg/mL] | MIC [8] [µg/mL] | MIC (Candida tropicalis [9]) [µg/mL] | diameter of the inhibition zone (DIZ) (Enterobacter cloacae [10]) | fold change (FC) (Klebsiella pneumoniae) | diameter of the inhibition zone (DIZ) (Bacillus subtilis) [mm] | DIZ (Serratia marcescens [11]) | diameter of the inhibition zone (DIZ) (Saccharomyces cerevisiae [12]) | diameter of the inhibition zone (DIZ) [13] [mm] | fold change (FC) (Pseudomonas aeruginosa [14]) | MIC (Burkholderia cepacia) [µg/mL] | MIC (Saccharomyces cerevisiae [15]) [µg/mL] | other results |
| --- | --- | --- | --- | --- | --- | --- | --- | --- | --- | --- | --- | --- | --- | --- | --- | --- | --- | --- | --- | --- | --- |
| C[Si]1(C)OB(O)c2ccc(B(O)O)cc21 | inactive | 12 mm | 4 | inactive | inactive | 2 | inactive | inactive | > 400 | 50 (≈ 225 µM) | 200 (≈ 901 µM) | inactive | 4 | 19 | inactive | inactive | 32 | 2 | > 400 | 100 (≈ 451 µM) | diameter of the inhibition zone (DIZ) (Proteus mirabilis [16]): inactive; diameter of the inhibition zone (DIZ) (Candida tropicalis [17]): inactive; diameter of the inhibition zone (DIZ) [18]: inactive; MIC [19]: 400 µg/mL (≈ 1800 µM); pKa [20]: 7.7; MIC (Enterococcus faecalis): 200 µg/mL (≈ 901 µM); MIC (Enterobacter cloacae [21]): > 400 µg/mL; MIC (Candida albicans): 400 µg/mL (≈ 1800 µM); fold change (FC) (Acinetobacter baumannii [22]): 2; MIC (Staphylococcus aureus): 200 µg/mL (≈ 901 µM); MIC (Escherichia coli [23]): > 400 µg/mL; fold change (FC) (Enterobacter cloacae [24]): 16 |
| C[Si]1(C)OB(O)c2ccc(F)cc21 | inactive | inactive | 2 | inactive | 11 mm | 8 | inactive | inactive | 25 (≈ 128 µM) | 50 (≈ 255 µM) | 12.5 (≈ 63.8 µM) | inactive | 8 | 14 | inactive | 46 mm | 26 | 16 | > 400 | 1.56 (≈ 7.97 µM) | diameter of the inhibition zone (DIZ) (Proteus mirabilis [16]): inactive; diameter of the inhibition zone (DIZ) (Candida tropicalis [17]): 11 mm; diameter of the inhibition zone (DIZ) [18]: 15 mm; MIC [19]: 200 µg/mL (≈ 1020 µM); pKa [20]: 7.3; MIC (Enterococcus faecalis): 200 µg/mL (≈ 1020 µM); MIC (Enterobacter cloacae [21]): > 400 µg/mL; MIC (Candida albicans): 25 µg/mL (≈ 128 µM); fold change (FC) (Acinetobacter baumannii [22]): 4; MIC (Staphylococcus aureus): 50 µg/mL (≈ 255 µM); MIC (Escherichia coli [23]): 400 µg/mL (≈ 2040 µM); fold change (FC) (Enterobacter cloacae [24]): 32 |
| C[Si]1(C)OB(O)c2ccc(Cl)c(Cl)c21 | inactive | 28 mm | 4 | inactive | 28 mm | 32 | 12 mm | inactive | 25 (≈ 101 µM) | 6.25 (≈ 25.3 µM) | 3.12 (≈ 12.7 µM) | inactive | 32 | 33 | inactive | 36 mm | 22 | 64 | > 400 | 6.25 (≈ 25.3 µM) | diameter of the inhibition zone (DIZ) (Proteus mirabilis [16]): inactive; diameter of the inhibition zone (DIZ) (Candida tropicalis [17]): 31 mm; diameter of the inhibition zone (DIZ) [18]: 47 mm; MIC [19]: 200 µg/mL (≈ 810 µM); pKa [20]: 6; MIC (Enterococcus faecalis): 25 µg/mL (≈ 101 µM); MIC (Enterobacter cloacae [21]): > 400 µg/mL; MIC (Candida albicans): 12.5 µg/mL (≈ 50.6 µM); fold change (FC) (Acinetobacter baumannii [22]): 8; MIC (Staphylococcus aureus): 6.25 µg/mL (≈ 25.3 µM); MIC (Escherichia coli [23]): 400 µg/mL (≈ 1620 µM); fold change (FC) (Enterobacter cloacae [24]): 64 |
| C[Si]1(C)OB(O)c2c(F)c(F)c(F)c(F)c21 | 12 mm | 11 mm | 2 | 18 mm | 21 mm | 4 | 15 mm | inactive | 50 (≈ 200 µM) | 100 (≈ 400 µM) | 1.56 (≈ 6.24 µM) | inactive | 16 | 20 | inactive | 35 mm | 17 | 16 | > 400 | 25 (≈ 100 µM) | diameter of the inhibition zone (DIZ) (Proteus mirabilis [16]): 11 mm; diameter of the inhibition zone (DIZ) (Candida tropicalis [17]): 13 mm; diameter of the inhibition zone (DIZ) [18]: 14 mm; MIC [19]: 400 µg/mL (≈ 1600 µM); pKa [20]: 4.7; MIC (Enterococcus faecalis): 200 µg/mL (≈ 800 µM); MIC (Enterobacter cloacae [21]): > 400 µg/mL; MIC (Candida albicans): 200 µg/mL (≈ 800 µM); fold change (FC) (Acinetobacter baumannii [22]): 4; MIC (Staphylococcus aureus): 25 µg/mL (≈ 100 µM); MIC (Escherichia coli [23]): > 400 µg/mL; fold change (FC) (Enterobacter cloacae [24]): 32 |
